Measurements as given in ChEMBL document CHEMBL1124291, “New actinomycin D analogues as superior chemotherapeutic agents against primary and advanced colon tumors and colon xenografts in nude mice” (J Med Chem, 1988).

How the values were obtained:
MC-38 [1] = assay: Number of toxic deaths/number of mice in a group of non tumored mice treated in parallel with the tumor-bearing mice and observed for 100 days at a dose 0.15 mg/kg; value given as 1/9; type: toxicity, organism-based; set-up: dose 0.15 mg/kg; conditions: mouse, in vivo, 2400 h
Summary of the method: (§1)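 Non-tumored CDF1 mice were treated in parallel with colon 38 tumor-bearing mice: iv injections on days 1, 5 and 9, groups of nine. Deaths were counted over 100 days of observation and reported as toxic deaths / mice in group.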

B16 [2] = assay: in vivo Antitumor activity against B16 melanoma cells at dose 300 ug/Kg /inj measured as mean survival time (MST); type: functional, Mus musculus
Summary of the method: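 B16 melanoma implanted ip on day 0 as 0.2 mL of a 1:5 (weight/volume) brei, in groups of nine BDF₁ mice; drugs given ip. MST is the median survival time in days, with the range of days of death of individual animals; % ILS is percent increase in life span, with survivors on day 65 over total injected.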

P388 [3] = assay: 50% inhibition of incorporation precursor [14C]uridine into RNA P388 cell lines; type: functional, cell-based; conditions: Mus musculus
MC-38 [4] = assay: Mean survival time of treated / untreated group x100. (number of over 100-day survivors/number of total mice in the group) at a dose 0.60 mg/kg; type: functional, Mus musculus; conditions: dose 0.6 mg/kg
Summary of the method: (§2)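 CDF1 mice were implanted sc on day 0 with colon 38 adenocarcinoma fragments (70 mg) and given iv drug on days 1, 5 and 9. %T/C = median survival of treated / untreated × 100. Number of mice surviving over 100 days / group total is given in parentheses.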

P388 [5] = assay: Antitumor activity in P388/ADR (adriamycin resistant), in male BDF1 mice measured as optimal dose at dose 0.10-0.8 mg/kg
MC-38 [6] = assay: Mean survival time of treated / untreated group x100. (number of over 100-day survivors/number of total mice in the group) at a dose 0.30 mg/kg; type: functional, Mus musculus; conditions: dose 0.3 mg/kg; summary of the method: as §2
P388 [7] = assay: Antitumor activity in P388/S(AMD sensitive) in male BDF1 mice measured as optimal dose
MC-38 [8] = assay: Activity against advanced carcinoma C38 tumor in CDF1 Mice at dose 0.30 mg/kg measured as % inhibition of tumor; type: functional; conditions: Mus musculus
MC-38 [9] = assay: Activity against advanced carcinoma C38 tumor in CDF1 Mice at dose 0.60 mg/kg measured as % inhibition of tumor; type: functional; conditions: Mus musculus
Rattus norvegicus [10] = organism: Rattus norvegicus; assay: The formation of adrenochrome from epinephrine in the presence of SOD(super oxide dismutase); + denotes ' Inhibited'; type: functional
Summary of the method: (§3)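 Drug-stimulated superoxide generation with rat liver microsomal enzymes and NADPH as cofactor. NADPH oxidation was read at 340 nm. Adrenochrome formed from epinephrine was read at 480 nm, with or without superoxide dismutase. % stimulation = [(drug-stimulated rate − basal rate)/basal rate] × 100. Values are mean ± standard error of triplicate analyses.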

HT-29 [11] = assay: 50% inhibition of incorporationf precursor [3H]thymidine into DNA HT-29 cell lines; type: functional, cell-based; conditions: Homo sapiens, HT-29, 2 h
Summary of the method: (§4)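 HT-29 colon carcinoma monolayers, 10^4 cells per well, five wells per concentration. Drug exposure lasted 2 h, with [³H]thymidine and [2-¹⁴C]uridine (0.5 μCi each) added for the last hour. Cells were washed, trypsinized, counted and precipitated onto glass-fiber filters with 10% TCA. Acid-precipitable radioactivity was measured. IC50 is the concentration inhibiting 50% of incorporation; data are averages of replicate experiments.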

MC-38 [12] = assay: Number of toxic deaths/number of mice in a group of non tumored mice treated in parallel with the tumor-bearing mice and observed for 100 days at a dose 0.60 mg/kg; value given as 0/9; type: functional, Mus musculus; conditions: dose 0.6 mg/kg; summary of the method: as §1
MC-38 [13] = assay: Mean survival time of treated / untreated group x100. (number of over 100-day survivors/number of total mice in the group) at a dose 1.20 mg/kg; type: functional, Mus musculus; conditions: dose 1.2 mg/kg; summary of the method: as §2
HT-29 [14] = assay: 50% inhibition of incorporationf precursor [3H]thymidine into RNA HT-29 cell lines; type: functional, cell-based; conditions: Homo sapiens, HT-29, 2 h; in the assay text read “[14C]uridine” for “[3H]thymidine”; summary of the method: as §4
MC-38 [15] = assay: Number of toxic deaths/number of mice in a group of non tumored mice treated in parallel with the tumor-bearing mice and observed for 100 days at a dose 1. 20 mg/Kg; value given as 4/9; type: toxicity, cell-based; conditions: mouse, in vivo, 2400 h; summary of the method: as §1
MC-38 [16] = assay: Number of toxic deaths/number of mice in a group of non tumored mice treated in parallel with the tumor-bearing mice and observed for 100 days at a dose 0.30 mg/kg; value given as 0/9; type: functional, Mus musculus; conditions: dose 0.3 mg/kg; summary of the method: as §1
MC-38 [17] = assay: Mean survival time of treated / untreated group x100. (number of over 100-day survivors/number of total mice in the group) at a dose 0.15 mg/kg; type: functional, Mus musculus; summary of the method: as §2
MC-38 [18] = assay: Activity against advanced carcinoma C38 tumor in CDF1 Mice at dose 1.20 mg/kg measured as % inhibition of tumor; type: functional; conditions: Mus musculus
Rattus norvegicus [19] = organism: Rattus norvegicus; assay: The formation of adrenochrome from epinephrine in the absence of SOD(super oxide dismutase); type: functional; summary of the method: as §3
P388 (Mus musculus) = assay: 50% inhibition of incorporation of precursor [3H]thymidine into DNA P388 cell lines; conditions: P388, 2 h
Rattus norvegicus [20] = organism: Rattus norvegicus; assay: Stimulation of NADPH oxidation in the presence of rat liver microsomes; type: functional; summary of the method: as §3
MC-38 [21] = assay: Activity against advanced carcinoma C38 tumor in CDF1 Mice at dose 0.15 mg/kg measured as % inhibition of tumor; type: functional; conditions: Mus musculus
B16 [22] = assay: In vivo antitumor activity against B16 melanoma cells at a optimal dose measured as %ILS (%increase life span) at a dose 300 micro g/Kg/inj; type: functional, Mus musculus
Summary of the method: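 BDF1 mice in groups of nine were implanted ip on day 0 with 0.2 mL of 1:5 (w/v) B16 melanoma brei; drugs were given ip. Survival is reported as median survival time in days with range, and as %ILS, with survivors counted on day 65 out of total injected.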

MC-38 [23] = assay: Mean survival time of treated / untreated group x100. (number of over 100-day survivors/number of total mice in the group) at a dose 4.0 mg/kg; type: functional, Mus musculus; summary of the method: as §2
MC-38 [24] = assay: Number of toxic deaths/number of mice in a group of non tumored mice treated in parallel with the tumor-bearing mice and observed for 100 days at a dose 2.0 mg/kg; value given as 0/9; type: functional, Mus musculus; summary of the method: as §1
P388 [25] = assay: Antitumor activity in P388/S(AMD sensitive) in male BDF1 mice measured as optimal dose; remark: listed apart in the source
MC-38 [26] = assay: Number of toxic deaths/number of mice in a group of non tumored mice treated in parallel with the tumor-bearing mice and observed for 100 days at a dose 3.0 mg/kg; value given as 0/9; type: functional, Mus musculus; summary of the method: as §1
MC-38 [27] = assay: Mean survival time of treated / untreated group x100. (number of over 100-day survivors/number of total mice in the group) at a dose 3.0 mg/kg; type: functional, Mus musculus; summary of the method: as §2
MC-38 [28] = assay: Activity against advanced carcinoma C38 Tumor in CDF1 Mice at dose 2.0 mg/Kg measured as % inhibition of tumor; type: functional; conditions: Mus musculus
MC-38 [29] = assay: Number of toxic deaths/number of mice in a group of non tumored mice treated in parallel with the tumor-bearing mice and observed for 100 days at a dose 5.0 mg/kg; value given as 8/9; type: toxicity, organism-based; set-up: dose 5 mg/kg; conditions: mouse, in vivo, 2400 h; summary of the method: as §1
P388 [30] = assay: Antitumor activity in P388/ADR (adriamycin resistant), in male BDF1 mice measured as optimal dose at dose 2.5-4.5 mg/kg/ inj, ip
MC-38 [31] = assay: Number of toxic deaths/number of mice in a group of non tumored mice treated in parallel with the tumor-bearing mice and observed for 100 days at a dose 4.0 mg/kg; value given as 3/9; type: toxicity, organism-based; set-up: dose 4 mg/kg; conditions: mouse, in vivo, 2400 h; summary of the method: as §1
MC-38 [32] = assay: Activity against advanced carcinoma C38 Tumor in CDF1 Mice at dose 4.0 mg/Kg measured as % inhibition of tumor; type: functional; conditions: Mus musculus
MC-38 [33] = assay: Activity against advanced carcinoma C38 Tumor in CDF1 Mice at dose 3.0 mg/Kg measured as % inhibition of tumor; type: functional; conditions: Mus musculus

Work on `Cc1c2oc3c(C)c4oc(-c5ccccc5)nc4c(C(=O)N[C@@H]4C(=O)N[C@H](C(C)C)C(=O)N5CCC[C@H]5C(=O)N(C)CC(=O)N(C)[C@@H](C(C)C)C(=O)O[C@@H]4C)c3nc-2c(C(=O)N[C@@H]2C(=O)N[C@H](C(C)C)C(=O)N3CCC[C@H]3C(=O)N(C)CC(=O)N(C)[C@@H](C(C)C)C(=O)O[C@@H]2C)c(N)c1=O` yielded a Toxic deaths (MC-38 [1]) of 1, an MST (B16 [2]) of 59 and an IC50 (P388 [3]) of 70 nM. It also gave a T/C (MC-38 [4]) of 170%, an optimal dose (P388 [5]) of 0.6 mg/kg and a T/C (MC-38 [6]) of 137%. It also gave an optimal dose (P388 [7]) of 0.35 mg/kg, an inhibition in vivo at 0.3 mg/kg (MC-38 [8]) of 70% and an inhibition in vivo at 0.6 mg/kg (MC-38 [9]) of 83%. For the same molecule, the Adrenochrome formation (Rattus norvegicus [10]) was “Inhibited”, the IC50 (HT-29 [11]) was 580 nM and the Toxic deaths (MC-38 [12]) was 0. It also gave a T/C (MC-38 [13]) of 103%, an IC50 (HT-29 [14]) of 68 nM and a Toxic deaths (MC-38 [15]) of 4. The Toxic deaths (MC-38 [16]) was 0, the T/C (MC-38 [17]) was 103% and the inhibition in vivo at 1.2 mg/kg (MC-38 [18]) was 88%. The Adrenochrome formation (Rattus norvegicus [19]) was 18.8 nM min-1 (mg of protein)-1, the IC50 (P388 (Mus musculus)) was 780 nM and the NADPH oxidation (nM min-1 (mg of protein)-1) (Rattus norvegicus [20]) was 65. For the same molecule, the inhibition in vivo at 0.15 mg/kg (MC-38 [21]) was 29% and the ILS (B16 [22]) was 103%.
`COc1cccc2c1C(=O)c1c(O)c3c(c(O)c1C2=O)C[C@@](O)(C(=O)CO)C[C@@H]3O[C@H]1C[C@H](N)[C@H](O)[C@H](C)O1` [DOXORUBICIN] was tested, and the T/C (MC-38 [23]) was 250%, the Toxic deaths (MC-38 [24]) was 0 and the optimal dose (P388 [25]) was 3 mg/kg. It also gave a Toxic deaths (MC-38 [26]) of 0, a T/C (MC-38 [27]) of 98% and an inhibition in vivo at 2 mg/kg (MC-38 [28]) of 29%. It also gave a Toxic deaths (MC-38 [29]) of 8, an optimal dose (P388 [30]) of 3.5 mg/kg and a Toxic deaths (MC-38 [31]) of 3. It also gave an inhibition in vivo at 4 mg/kg (MC-38 [32]) of 93% and an inhibition in vivo at 3 mg/kg (MC-38 [33]) of 70%.
